Assay results: ChEMBL document CHEMBL4138041, “Synthesis and biological activity evaluation of novel peroxo-bridged derivatives as potential anti-hepatitis B virus agents” (Medchemcomm, 2017)
Values after ≈ are worked out from the molar mass of the structure shown.

Experiments:
[1] = tested on: Hepatitis B virus; experiment: Antiviral activity against Hepatitis B virus infected in human HepG2.2.15 cells assessed as inhibition of HBsAg secretion at 3.13 ug/ml after 4 days by ELISA relative to control; format: functional; settings: HepG2.2.15, 96 h
In short: (§1)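 HepG2.2.15 cells in DMEM with nonessential amino acids, sodium pyruvate and 10% heat-inactivated FBS, 37 °C, 5% CO2, seeded at 1.0×10^5 cells/mL. Treated at 3.13 µg/mL for 4 or 8 days. Cleared supernatant stored at -20 °C, then HBsAg/HBeAg measured by ELISA, OD 450 nm. % inhibition = (1 − sample OD/untreated control OD)×100.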

[2] = tested on: Hepatitis B virus; experiment: Antiviral activity against Hepatitis B virus infected in human HepG2.2.15 cells assessed as inhibition of HBeAg secretion at 3.13 ug/ml after 4 days by ELISA relative to control; format: functional; settings: HepG2.2.15, 96 h; in short: as §1
[3] = tested on: Hepatitis B virus; experiment: Antiviral activity against Hepatitis B virus infected in human HepG2.2.15 cells assessed as inhibition of HBsAg secretion at 3.13 ug/ml after 8 days by ELISA relative to control; format: functional; settings: HepG2.2.15, 192 h; in short: as §1
[4] = tested on: Hepatitis B virus; experiment: Antiviral activity against Hepatitis B virus infected in human HepG2.2.15 cells assessed as inhibition of HBeAg secretion at 3.13 ug/ml after 8 days by ELISA relative to control; format: functional; settings: HepG2.2.15, 192 h; in short: as §1
[5] = (§2) Cytotoxicity against human HepG2.2.15 cells after 4 days by MTS assay; format: cell-based, HepG2 2.2.15; settings: HepG2.2.15 cells, read-out: TC50
In short: (§3)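 HepG2.2.15 cells seeded at 1.0×10^5 cells/mL, grown 24 h at 37 °C in 5% CO2, then exposed to various concentrations (ethanol-dissolved) for 4 days. Medium removed and MTS added for 3 h at 37 °C. Absorbance read at 490 nm. % inhibition = (1 − sample OD/untreated control OD)×100.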

[6] = tested on: HepG2 2.2.15; experiment: as §2; format: cell-based; settings: hepg2 2.2.15, 96 h; in short: as §3
[7] = tested on: Hepatitis B virus; experiment: Antiviral activity against Hepatitis B virus infected in human HepG2.2.15 cells assessed as inhibition of HBsAg secretion after 4 days by ELISA; format: functional, organism-based; settings: HepG2.2.15, 96 h
In short: (§4)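 HepG2.2.15 cells kept as monolayers in DMEM with nonessential amino acids, sodium pyruvate and 10% heat-inactivated FBS, 37 °C, 5% CO2. Seeded at 1.0×10^5 cells/mL in 96-well plates and exposed to a range of concentrations (ethanol-dissolved) for 4 or 8 days. Supernatant HBsAg/HBeAg measured by ELISA at 450 nm. % inhibition = (1 − sample OD/untreated control OD)×100.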

[8] = tested on: Hepatitis B virus; experiment: Antiviral activity against Hepatitis B virus infected in human HepG2.2.15 cells assessed as inhibition of HBeAg secretion after 4 days by ELISA; format: functional, organism-based; settings: HepG2.2.15, 96 h; in short: as §4
[9] = tested on: Hepatitis B virus; experiment: Antiviral activity against Hepatitis B virus infected in human HepG2.2.15 cells assessed as inhibition of HBsAg secretion after 8 days by ELISA; format: functional, organism-based; settings: HepG2.2.15, 192 h; in short: as §4
[10] = tested on: Hepatitis B virus; experiment: Antiviral activity against Hepatitis B virus infected in human HepG2.2.15 cells assessed as inhibition of HBeAg secretion after 8 days by ELISA; format: functional, organism-based; settings: HepG2.2.15, 192 h; in short: as §4
[11] = Therapeutic index, ratio of TC50 for human HepG2.2.15 cells to IC50 for Hepatitis B virus infected in human HepG2.2.15 cells assessed as inhibition of HBsAg secretion after 4 days; format: toxicity, cell-based; settings: read-out: TI
[12] = Therapeutic index, ratio of TC50 for human HepG2.2.15 cells to IC50 for Hepatitis B virus infected in human HepG2.2.15 cells assessed as inhibition of HBeAg secretion after 4 days; format: toxicity, cell-based; settings: read-out: TI
[13] = Therapeutic index, ratio of TC50 for human HepG2.2.15 cells to IC50 for Hepatitis B virus infected in human HepG2.2.15 cells assessed as inhibition of HBsAg secretion after 8 days; format: toxicity, cell-based; settings: read-out: TI
[14] = Therapeutic index, ratio of TC50 for human HepG2.2.15 cells to IC50 for Hepatitis B virus infected in human HepG2.2.15 cells assessed as inhibition of HBeAg secretion after 8 days; format: toxicity, cell-based; settings: read-out: TI
[15] = Acute toxicity in ICR mouse assessed as mortality rate at 1000 mg/kg, ip measured up to 14 days relative to control; format: organism-based; settings: in vivo
In short: (§5)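 Kunming mice of both sexes, 18-22 g, six groups of six matched for weight and size, single intraperitoneal injection at 56, 178, 350, 422, 750 or 1000 mg/kg. General behaviour observed at 1, 4 and 24 h, then followed up to 14 days for behaviour, toxic effects and mortality. LD50 with 95% confidence interval derived from the dose groups.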

[16] = Acute toxicity in ICR mouse assessed as mortality rate at 750 mg/kg, ip measured up to 14 days relative to control; format: organism-based; settings: in vivo; in short: as §5
[17] = Acute toxicity in ICR mouse assessed as mortality rate at 422 mg/kg, ip measured up to 14 days relative to control; format: organism-based; settings: in vivo; in short: as §5
[18] = Acute toxicity in ICR mouse assessed as mortality rate at 178 mg/kg, ip measured up to 14 days relative to control; format: organism-based; settings: in vivo; in short: as §5

| Structure (SMILES) | inhibition at 3.13 µg/mL [1] | inhibition at 3.13 µg/mL [2] | inhibition at 3.13 µg/mL [3] | inhibition at 3.13 µg/mL [4] | CC50 at 96 h [5] | Activity [6] | IC50 [7] | IC50 [8] | IC50 [9] | IC50 [10] | selectivity ratio at 96 h [11] | selectivity ratio at 96 h [12] | selectivity ratio at 192 h [13] | selectivity ratio at 192 h [14] | mortality at 336 h [15] | mortality at 336 h [16] | mortality at 336 h [17] | mortality at 336 h [18] |
| --- | --- | --- | --- | --- | --- | --- | --- | --- | --- | --- | --- | --- | --- | --- | --- | --- | --- | --- |
| Nc1ccn([C@H]2CS[C@@H](CO)O2)c(=O)n1 | 5.68% | 4.94% | -0.44% | -9.22% |  |  |  |  |  |  |  |  |  |  |  |  |  |  |
| CC(C)CCC[C@@H](C)[C@H]1CC[C@@H]2[C@]1(C)CC[C@H]1[C@]23C=C[C@@]2(CC(=O)CC[C@]12C)OO3 | 72.3% | 54.1% | 77.5% | 58.7% | 10.2 µg/mL (≈ 24.7 µM) | Dose-dependent effect | 1.78 µg/mL (≈ 4.29 µM) | 1.86 µg/mL (≈ 4.49 µM) | 2.59 µg/mL (≈ 6.25 µM) | 2.95 µg/mL (≈ 7.11 µM) | 5.79 | 5.51 | 3.4 | 3.47 | 100% | 100% | 67% | 0% |
| CCC(CC[C@@H](C)[C@H]1CC[C@@H]2[C@]1(C)CC[C@H]1[C@]23C=C[C@@]2(C[C@@H](O)CC[C@]12C)OO3)C(C)C (some centres not stated) | 19% | 2.88% | 20% | 10.3% |  | Dose-dependent effect |  |  |  |  |  |  |  |  |  |  |  |  |
| CC(=O)O[C@H]1CC[C@]2(C)[C@H]3CC[C@]4(C)[C@@H]([C@H](C)CCCC(C)C)CC[C@H]4[C@@]34C=C[C@@]2(C1)OO4 | 13% | 3.51% | 13.8% | 7.56% |  | Dose-dependent effect |  |  |  |  |  |  |  |  |  |  |  |  |
| CC(C)CCC[C@@H](C)[C@H]1CC[C@@H]2[C@]1(C)CC[C@H]1[C@]23C=C[C@@]2(C[C@@H](O)CC[C@]12C)OO3 | 1.2% | 1.35% | 1.56% | 2.55% |  | Dose-dependent effect |  |  |  |  |  |  |  |  |  |  |  |  |
| CCC(CC[C@@H](C)[C@H]1CC[C@@H]2[C@]1(C)CC[C@H]1[C@]23C=C[C@@]2(C[C@@H](OC(C)=O)CC[C@]12C)OO3)C(C)C (some centres not stated) | 26.7% | 25.6% | 28.8% | 25.8% |  | Dose-dependent effect |  |  |  |  |  |  |  |  |  |  |  |  |
| CCC(CC[C@@H](C)[C@H]1CC[C@@H]2[C@]1(C)CC[C@H]1[C@]23C=C[C@@]2(CC(=O)CC[C@]12C)OO3)C(C)C (some centres not stated) | 1.91% | 3.28% | 5.7% | 2.36% |  | Dose-dependent effect |  |  |  |  |  |  |  |  |  |  |  |  |
